# Compound activity from PubChem.
# The entries come from a sample that favours hits as a whole.
# Diaph inh CS = inhibits diaphorase or chemically oxidizes, flagging diaphorase assay artifacts; diaphorase resazurin-to-resorufin fluorescence, NADH, 16 min; bacterial (C. kluyveri) enzyme, not human; inhibition, % at 20 µM; 190,000 compounds, 0.69% hits; AID 1217;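 active = primary screen inhibition at 20 µM above a set limit, cut at about 50% in these data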;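 also: plate controls were DMSO with full reaction for no effect and wells lacking NADH for full effect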
#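 material = Clostridium kluyveri diaphorase enzyme | amount = 0.14 U/mL diaphorase, enzyme working solution | schedule = incubation 16 min, room temperature | detection = fluorescence of resorufin formed from resazurin, Ex 544/Em 590 nm | benchmarks = positive control minus NADH, DMSO neutral control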
# PfG6PD inh = PfG6PD (Plasmodium falciparum) enzyme inhibition. inhibition, % at 20 µM. PfGluPho enzyme, NADPH resazurin-diaphorase fluorescence. AID 504690. 350,000 compounds, 0.78% hits;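 active = inhibition reaching at least a set limit at 20 µM in the primary screen, cut at about 59% in these data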;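 also: 0% = DMSO wells with substrate and 100% = DMSO wells lacking glucose-6-phosphate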
# Diaphorase act = counter-screen for diaphorase-based assays: diaphorase activators and chemical reducers; AID 1229; activation factor at 20 µM; 190,000 compounds, 0.005% hits; Diaphorase/resazurin coupled assay, resorufin fluorescence, 16 min; active compounds read high; 1 = vehicle wells, 0 = NADH-free wells;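 active = diaphorase activity raised at least twofold by the compound at 20 µM; inactive = activation factor below 2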
#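 Material: Clostridium kluyveri diaphorase, purified enzyme; Quantity: enzyme 0.07 U/mL final; Medium: HEPES pH 7.4 buffer with MgCl2 and Tween 20; Dosing: single compound dose of 20 µM, 1% DMSO final; Schedule: 16 min reaction at room temperature; Measured by: red resorufin fluorescence at 544/590 nm excitation/emission.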
# Redox H2O2 prof = compounds producing H2O2 with reducing agent – biochemical, NIH compound library profiling, artefact control for MLSCN library redox annotation, primary screen; AID 878; 200,000 compounds, 0.03% hits; DTT-dependent redox cycling H2O2, phenol red/HRP absorbance; 100% = 100 µM peroxide control, 0% = buffer; activation, % at 10 µM;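 active = activation of at least 50% relative to the plate's high and low controls in the primary single-dose screen; inactive = activation below 50%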;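 also: compound incubated with DTT at 0.8 mM final as the reducing agent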
# L major viab = inhibitors of Leishmania major promastigote growth. inhibition, % at 10 µM. Leishmania major promastigotes, resazurin fluorescence viability. AID 1063. 200,000 compounds, 9% hits;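 also: promastigotes grown with compound for 44 hours at 28 °C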
# G6PDH counter = counter-screen for G6PDH assay hits: L. mesenteroides G6PDH inhibition; Purified L. mesenteroides G6PDH, diaphorase/resazurin coupled fluorescence, 45 min; 200,000 compounds, 0.12% hits; inhibition, % at 5 µM
# An asterisk follows results filed as active; . = no result given. Rule as the data show it, unless noted: active = inhibition above about 50%; inactive = the rest.
SMILES,Diaph inh CS,PfG6PD inh,Diaphorase act,Redox H2O2 prof,L major viab,G6PDH counter
Nc1c(C(=O)NCCc2ccc(Cl)cc2)sc2ccc(S(=O)(=O)N3CCCCC3)cc12,22.3,.,0.8,0.3,82.6*,-9.0
CCOC(=O)C1(Cc2ccccc2C(F)(F)F)CCN(CC(O)CO)CC1 (centres undefined),12.7,1.5,0.9,12.3,-3.1,2.3
O=C(COc1ccc(Cl)cc1Cl)N1CCCN(C(=O)COc2ccc(Cl)cc2Cl)CC1,15.8,-7.2,0.8,0.1,97.4*,1.1
CC(C)C(C)(C#N)NC(=O)CSc1nc(C2CCCCC2)n(-c2ccccc2)n1 (centres undefined),9.7,1.1,0.9,0.4,80.4*,11.5
Cc1noc(C)c1NC(=O)N(C)C[C@@H]1OCc2cnnn2CCCC(=O)N([C@@H](C)CO)C[C@@H]1C,.,14.4,.,.,.,.
Cn1cc(C(=O)CCl)c2ccccc21,21.2,1.8,0.8,-0.6,92.0*,8.6
O=C(CC(Nc1ccccc1Cl)C(=O)O)c1ccccc1 (centres undefined),3.4,16.2,1,0.0,3.1,4.9
O=C(NC1CCCCC1)C(c1cccnc1)N(C(=O)CCl)c1cccc(Cl)c1 (centres undefined),4.9,3.1,1,-0.5,99.8*,11.9
O=C(N/N=C/C(Br)=C\c1ccccc1)c1n[nH]c2c1CCC2,10.7,14.1,0.9,0.0,53.8*,5.6
COc1ccc(S(=O)(=O)N2CCC(N3CCCCC3)CC2)cc1,-1.3,-18.0,1,-1.8,91.9*,4.7
COc1ccc(N2CCN(c3nc4ccc(C)cn4c(=O)c3C=O)CC2)cc1,22.7,18.6,0.8,-1.0,13.5,1.5
CCN(CC)S(=O)(=O)c1ccc(NC(=O)c2cc(C(=O)OC)cc([N+](=O)[O-])c2)cc1,18.8,-11.7,0.8,0.2,29.8,33.6
CCOc1ccc(NC(=S)NCCCn2ccnc2)cc1,5.3,-12.6,0.9,0.2,83.2*,-5.2
Cc1ccccc1N(C=O)c1ccccc1C,.,9.1,.,.,.,.
COc1ccc(N=C2S/C(=C\c3ccc(N4CCOCC4)o3)C(=O)N2CCc2c[nH]c3ccccc23)cc1,21.6,.,0.8,2.1,100.5*,16.0
Cc1cc([N+](=O)[O-])nn1CCCC(=O)NC(C)c1ccccc1 (centres undefined),-6.8,-9.2,1.1,0.1,51.1*,11.4
NC(=O)NOCc1ccc(Cl)cc1Cl,6.8,-2.6,0.9,-2.1,3.5,1.0
O=C(Nc1ccc(N2CCCCC2)c(Cl)c1)c1ccc(N2CCOCC2)c([N+](=O)[O-])c1,2.8,19.5,1,2.4,93.3*,8.7
CCCc1nn(CCc2ccccn2)c(N)c1CC,9.4,-1.6,0.9,-0.2,-6.2,-5.5
Cc1ccc(S(=O)(=O)N2CCOCC2)cc1NC(=O)CSCc1c(C)noc1C,.,-1.4,.,.,.,.
Cc1ccc2c(c1)N(CC(=O)NCCCN1CC(C)CC(C)C1)C(=O)c1cccnc1O2 (centres undefined),.,0.4,.,.,.,.
COc1cc(C(=O)NCCCNc2nc3c(C)cc(C)cc3cc2C#N)cc(OC)c1OC,15.4,6.6,0.8,-0.7,17.3,-1.0
COc1cc(/C=C/C(=O)Nc2cc(C(F)(F)F)ccc2Cl)cc(OC)c1OC,18.5,32.3,0.8,0.5,66.8*,6.1
COc1ccccc1OCCCCNC(C)(C)C,-1.1,-17.2,1,1.3,5.5,4.4
C=CCNCC#CCOc1ccc(OC)cc1,8.3,-10.2,0.9,0.3,98.9*,-2.3
SMILES,Diaph inh CS,PfG6PD inh,Diaphorase act,Redox H2O2 prof,L major viab,G6PDH counter
CC1CCCN(C(=O)C2CCN(CC3CC=CCC3)CC2)C1 (centres undefined),29.8,-19.9,0.7,1.2,94.3*,-1.7
CCOc1ccccc1NC(=O)c1ccc2[nH]c(C)c(C)c2c1,.,27.9,.,.,.,.
COc1ccc(O)c(C(=O)c2coc(=N)c(C(=O)Nc3ccc(SC(F)F)cc3)c2)c1,36.1,1.8,0.6,-0.3,82.7*,8.5
Cc1sc(NC(=O)c2ccco2)c(C(c2cccnc2)N2CCN(CCO)CC2)c1C (centres undefined),5.5,-21.2,0.9,-1.2,4.5,2.0
COc1ccc(OC)c(CN2CCC(N3CCC(C(=O)NC4CC4)CC3)CC2)c1,.,-12.6,.,.,.,.
Cc1ccc(S(=O)(=O)/N=C(/c2ccc(F)cc2)N(C)C)cc1,.,-11.8,.,.,.,.
Cc1nn(-c2ccccc2)c(Cl)c1/C=C/C(=O)c1ccccc1,15.6,10.3,0.8,0.1,69.2*,4.4
COc1ccccc1N1CCN(C(CNS(=O)(=O)c2ccccc2)c2cccnc2)CC1 (centres undefined),16.1,-0.3,0.8,-0.2,92.9*,-0.4
Cc1sc(NC(=O)c2ccccc2)c(C(c2ccc(Cl)cc2)N2CCN(CCO)CC2)c1C (centres undefined),21.5,5.0,0.8,.,94.9*,6.4
CCOC(=O)NC(NC(=S)Nc1ccc(OC)cc1)C(Cl)(Cl)Cl (centres undefined),6.8,9.3,0.9,0.1,1.5,6.2
COc1cc(NC(=S)NCc2cccnc2)cc(OC)c1,11.8,-8.6,0.9,.,95.8*,13.5
CC(C)(C)c1ccc(OCCCNCc2ccccc2)cc1,1.3,-2.7,1,-0.5,99.5*,1.8
CC(=O)C1=C(O)C(CSCc2ccccc2)N(C)C1=O (centres undefined),.,-21.8,.,.,.,.
COc1cc(C2c3c([nH]c(=O)[nH]c3=O)Nc3ccc4ccccc4c32)cc(OC)c1OC (centres undefined),53.3*,-4.1,0.5,-0.2,-9.6,7.1
O=C(N/N=C/c1ccc(Br)o1)c1cc([N+](=O)[O-])cc([N+](=O)[O-])c1,20.5,1.1,0.8,-0.1,94.3*,10.1
O=C(Nc1ccccc1N1CCN(c2ccc(F)cc2)CC1)c1ccccc1,10.6,-4.0,0.9,0.2,-5.1,5.4
O=C(CN(C(=O)C1CSC(=O)C1)c1cccc(F)c1)NCc1ccc2c(c1)OCO2 (centres undefined),.,-15.7,.,.,.,.
CN(C)c1nc(-c2ccccc2)c2cnn(Cc3ccccc3)c2n1,18.7,23.8,0.8,-0.4,62.9*,2.0
Cc1onc(-c2ccccc2Cl)c1C(=O)N1CCN(c2ncccn2)CC1,-10.9,-12.6,1.1,-0.4,-7.1,6.7
O=C(NCC(c1cccnc1)N1CCN(c2ccc(F)cc2)CC1)c1ccccc1 (centres undefined),10.2,-12.2,0.9,-1.2,89.3*,5.1
CC(=O)c1ccc(N2CCN(C(=O)Nc3ccc(C(C)C)cc3)CC2)cc1,20.9,9.9,0.8,-0.4,64.6*,2.2
O=C(/C=C/c1cccnc1)c1ccc(NC(=O)c2cccc(Br)c2)cc1,12.3,14.0,0.9,-0.3,99.1*,0.9
Cc1cc(Nc2ccccc2)nc(NCc2ccccc2)n1,-9.5,26.0,1.1,0.3,100.2*,0.7
Fc1ccccc1-c1csc(=Nc2cccnc2)n1CCCn1ccnc1,8.1,16.1,0.9,-0.5,75.8*,-7.3
